Test results reported in ChEMBL document CHEMBL4049428, “Exploring Derivatives of Quinazoline Alkaloid l-Vasicine as Cap Groups in the Design and Biological Mechanistic Evaluation of Novel Antitumor Histone Deacetylase Inhibitors” (J Med Chem, 2017).
pIC50: −log10 of the molar value. Calls of active or inactive are those of the source. The rule behind the calls is not given here.

Tests used:
Caco-2 [1] = assay: Cytotoxicity against human Caco2 cells assessed as growth inhibition after 48 hrs by MTT assay; type: functional, cell-based; conditions: Caco-2, 48 h
Histone deacetylase 8 = Histone deacetylase 8 (Homo sapiens, UniProt Q9BY41); assay: Inhibition of HDAC 8 in human HeLa nuclear extract using fluorogenic HDAC class 2A substrate measured after 60 mins by fluorometric analysis
MOLT-4 [2] = assay: Induction of reactive oxygen species in human MOLT4 cells at 10 uM measured after 48 hrs by H2DCFDA dye-based flow cytometric analysis (reference value: 1.1%); type: functional
THP-1 [3] = assay: Cytotoxicity against human THP1 cells assessed as growth inhibition at 10 uM after 48 hrs by MTT assay; type: functional; conditions: THP-1, 48 h, read-out: GI
Summary of the method: (§1)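 MTT assay, 48 h exposure; adherent lines seeded 12 h and suspension lines 4 h before compound. Media: RPMI-1640/10% FCS (THP-1, HL-60, Colo-205, Caco-2, A549), DMEM/10% FCS (A549, MIAPaCa-2, MCF-7). MTT 4 h, formazan dissolved in DMSO, absorbance 570 nm. Mean ± S.D of three experiments in triplicate; SAHA 5 µM reference.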

HL-60 [4] = assay: Induction of reactive oxygen species in human HL60 cells at 5 uM measured after 48 hrs by H2DCFDA dye-based flow cytometric analysis (reference value: 0.4%); type: functional
PC-3 [5] = assay: Cytotoxicity against human PC3 cells assessed as growth inhibition at 10 uM after 48 hrs by MTT assay; type: functional; conditions: PC-3, 48 h, read-out: GI
[6] = Inhibition of HDAC in human HeLa nuclear extract using Boc-Lys(Ac)-AMC as substrate measured after 30 mins by fluorometric analysis
THP-1 [7] = assay: Antimigratory activity in human THP1 cells at 0.125 uM after 48 hrs by wound healing assay; type: functional, cell-based
Summary of the method: (§2)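 THP-1 cells seeded at high density, attached overnight; monolayer scratched with a pipette tip, debris removed by PBS washes, then test compound added after wounding. Incubated 48 h under standard culture conditions (37°C, 5% CO2); wound images taken at various intervals from time zero.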

PC-3 [8] = assay: Cytotoxicity against human PC3 cells assessed as growth inhibition after 48 hrs by MTT assay; type: functional, cell-based; conditions: PC-3, 48 h
[9] = target: Polyamine deacetylase HDAC10 (Homo sapiens, UniProt Q969S8); assay: Inhibition of HDAC 10 in human HeLa nuclear extract measured after 60 mins by fluorometric analysis
[10] = Cytotoxicity against human FR2 cells assessed as growth inhibition after 48 hrs by MTT assay; type: ADME, cell-based; conditions: FR2, 48 h
MCF7 = assay: Cytotoxicity against human MCF7 cells assessed as growth inhibition at 10 uM after 48 hrs by MTT assay; type: functional; conditions: MCF7, 48 h, read-out: GI; summary of the method: as §1
THP-1 [11] = assay: Antimigratory activity in human THP1 cells at 10 uM after 48 hrs by wound healing assay; type: functional, cell-based; summary of the method: as §2
MOLT-4 [12] = assay: Induction of reactive oxygen species in human MOLT4 cells at 1 uM measured after 48 hrs by H2DCFDA dye-based flow cytometric analysis (reference value: 1.1%); type: functional
HL-60 [13] = assay: Induction of reactive oxygen species in human HL60 cells at 0.125 uM measured after 48 hrs by H2DCFDA dye-based flow cytometric analysis (reference value: 0.4%); type: functional
HL-60 [14] = assay: Induction of autophagy in human HL60 cells assessed as intracellular LC-3B distribution at 10 uM after 48 hrs by DAPI dye-based immunofluorescent microscopic analysis; type: functional, cell-based
Summary of the method: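 After 48 h treatment (SAHA 1.0 µM control), cells put on poly-lysine coverslips, fixed 15 min in 4% paraformaldehyde, permeabilised with 0.1% Triton X-100, blocked in 10% BSA; anti-LC-3B 1:100 for 1 h, Alexa Fluor 488 secondary 1:500 for 1 h, DAPI 1 µg/ml counterstain; imaged with 60X oil objective.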

MOLT-4 [15] = assay: Induction of mitochondrial membrane potential loss in human MOLT4 cells at 0.125 uM measured after 48 hrs by Rh123 dye-based flow cytometric analysis (reference value: 9.6%); type: functional
Summary of the method: (§3)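 Cells seeded in 6-well plates 2-4 h, then 48 h with compound; Rh-123 1 µM added for the final half hour; cells centrifuged, washed twice in PBS, resuspended in PBS, and Ψm loss quantified by flow cytometry as percentage of cells.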

MOLT-4 [16] = assay: Induction of autophagy in human MOLT4 cells assessed as acidic vacuole formation in cytoplasm at 10 uM after 48 hrs by acridine orange dye-based fluorescent microscopic analysis; type: functional, cell-based
Summary of the method: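 Cells treated 48 h with a range of compound concentrations, SAHA 1.0 µM as positive control; acridine orange 1 µg/ml added 15 min before end at 37°C; cells washed in PBS and acidic vacuoles viewed by fluorescence microscopy.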

P388 = assay: Antitumor activity against mouse P388 cells implanted in CDF1 mouse assessed as increase in median survival time at 50 mg/kg, ip administered for 9 consecutive days; type: functional
Summary of the method: (§4)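 P388 leukemia cells were harvested from 6–7-day-old ascites grown in the peritoneum of female DBA/2 mice. Female CDF1 mice (18–23 g) received 5×10^5 cells i.p. on day 0. Next day they were randomized into groups of 7 and dosed i.p. daily for 9 consecutive days; controls got 0.2 ml normal saline. Mortality was followed to day 18, with median survival time and %T/C calculated.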

MOLT-4 [17] = assay: Induction of mitochondrial membrane potential loss in human MOLT4 cells at 5 uM measured after 48 hrs by Rh123 dye-based flow cytometric analysis (reference value: 9.6%); type: functional; summary of the method: as §3
A549 = assay: Cytotoxicity against human A549 cells assessed as growth inhibition at 10 uM after 48 hrs by MTT assay; type: functional; conditions: A549, 48 h, read-out: GI; summary of the method: as §1
HL-60 [18] = assay: Induction of mitochondrial membrane potential loss in human HL60 cells at 0.125 uM measured after 48 hrs by Rh123 dye-based flow cytometric analysis (reference value: 5.6%); type: functional; summary of the method: as §3
Caco-2 [19] = assay: Cytotoxicity against human Caco2 cells assessed as growth inhibition at 10 uM after 48 hrs by MTT assay; type: functional; conditions: Caco-2, 48 h, read-out: GI; summary of the method: as §1
Mus musculus = assay: Toxicity in CDF1 mouse assessed as mortality at 50 mg/kg, ip administered for 9 consecutive days measured up to 18 days; type: organism-based; conditions: in vivo, 432 h; summary of the method: as §4
MOLT-4 [20] = assay: Induction of mitochondrial membrane potential loss in human MOLT4 cells assessed as intact mitochondrial membrane potential at 5 uM measured after 48 hrs by Rh123 dye-based flow cytometric analysis (reference value: 90.4%); type: functional; summary of the method: as §3
Histone deacetylase 9 = Histone deacetylase 9 (Homo sapiens, UniProt Q9UKV0); assay: Inhibition of HDAC 9 in human HeLa nuclear extract using fluorogenic HDAC class 2A substrate measured after 60 mins by fluorometric analysis
MOLT-4 [21] = assay: Cytotoxicity against human MOLT4 cells assessed as growth inhibition at 10 uM after 48 hrs by MTT assay; type: functional; conditions: MOLT-4, 48 h, read-out: GI
Histone deacetylase 2 = Histone deacetylase 2 (Homo sapiens, UniProt Q92769); assay: Inhibition of HDAC 2 in human HeLa nuclear extract using HDAC substrate-3 measured after 60 mins by fluorometric analysis
Histone deacetylase 5 = Histone deacetylase 5 (Homo sapiens, UniProt Q9UQL6); assay: Inhibition of HDAC 5 in human HeLa nuclear extract using fluorogenic HDAC class 2A substrate measured after 60 mins by fluorometric analysis
Histone deacetylase 5, sequence (Q9UQL6 whole entry): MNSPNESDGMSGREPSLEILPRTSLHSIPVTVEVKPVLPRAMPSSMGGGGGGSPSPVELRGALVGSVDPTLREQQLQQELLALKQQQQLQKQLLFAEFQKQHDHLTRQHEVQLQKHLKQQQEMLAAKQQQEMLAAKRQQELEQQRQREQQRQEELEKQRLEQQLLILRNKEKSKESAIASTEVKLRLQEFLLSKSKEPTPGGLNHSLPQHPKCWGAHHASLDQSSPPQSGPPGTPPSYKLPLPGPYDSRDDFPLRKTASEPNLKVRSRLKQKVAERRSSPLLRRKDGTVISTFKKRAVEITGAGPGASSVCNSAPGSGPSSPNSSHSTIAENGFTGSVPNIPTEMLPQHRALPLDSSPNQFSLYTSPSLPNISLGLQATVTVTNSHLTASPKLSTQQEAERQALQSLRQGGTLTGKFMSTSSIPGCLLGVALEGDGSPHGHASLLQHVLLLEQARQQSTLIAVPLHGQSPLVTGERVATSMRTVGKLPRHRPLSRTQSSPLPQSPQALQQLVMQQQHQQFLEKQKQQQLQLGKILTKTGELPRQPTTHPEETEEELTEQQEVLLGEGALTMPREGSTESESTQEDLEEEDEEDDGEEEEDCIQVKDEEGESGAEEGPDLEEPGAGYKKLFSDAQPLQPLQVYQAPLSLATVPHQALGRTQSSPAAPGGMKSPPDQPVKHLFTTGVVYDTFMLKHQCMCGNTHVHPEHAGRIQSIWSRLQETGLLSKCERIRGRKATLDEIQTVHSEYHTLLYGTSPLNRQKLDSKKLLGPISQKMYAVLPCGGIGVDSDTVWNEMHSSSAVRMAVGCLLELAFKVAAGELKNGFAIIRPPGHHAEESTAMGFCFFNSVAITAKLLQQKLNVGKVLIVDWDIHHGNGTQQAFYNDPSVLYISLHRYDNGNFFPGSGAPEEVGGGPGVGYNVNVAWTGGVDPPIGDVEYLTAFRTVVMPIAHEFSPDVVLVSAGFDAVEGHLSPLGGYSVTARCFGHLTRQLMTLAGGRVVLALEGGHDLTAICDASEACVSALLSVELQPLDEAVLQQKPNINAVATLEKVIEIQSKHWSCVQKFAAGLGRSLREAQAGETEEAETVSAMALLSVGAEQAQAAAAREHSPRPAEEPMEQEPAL

Histone deacetylase 2, sequence (Q92769 whole entry): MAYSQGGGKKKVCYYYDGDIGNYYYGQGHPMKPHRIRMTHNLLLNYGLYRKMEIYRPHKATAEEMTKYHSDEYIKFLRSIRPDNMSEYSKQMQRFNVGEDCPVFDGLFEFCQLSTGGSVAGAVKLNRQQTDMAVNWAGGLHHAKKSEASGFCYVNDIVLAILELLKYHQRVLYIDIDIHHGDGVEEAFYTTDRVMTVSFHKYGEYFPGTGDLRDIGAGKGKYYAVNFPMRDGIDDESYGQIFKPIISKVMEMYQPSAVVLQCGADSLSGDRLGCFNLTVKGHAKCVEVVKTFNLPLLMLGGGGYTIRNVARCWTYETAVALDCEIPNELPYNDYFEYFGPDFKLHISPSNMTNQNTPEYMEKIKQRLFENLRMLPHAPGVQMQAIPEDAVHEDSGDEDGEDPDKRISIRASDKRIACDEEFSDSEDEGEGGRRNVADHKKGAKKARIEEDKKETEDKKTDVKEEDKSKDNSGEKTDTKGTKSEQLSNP
Histone deacetylase 9, sequence (Q9UKV0 whole entry): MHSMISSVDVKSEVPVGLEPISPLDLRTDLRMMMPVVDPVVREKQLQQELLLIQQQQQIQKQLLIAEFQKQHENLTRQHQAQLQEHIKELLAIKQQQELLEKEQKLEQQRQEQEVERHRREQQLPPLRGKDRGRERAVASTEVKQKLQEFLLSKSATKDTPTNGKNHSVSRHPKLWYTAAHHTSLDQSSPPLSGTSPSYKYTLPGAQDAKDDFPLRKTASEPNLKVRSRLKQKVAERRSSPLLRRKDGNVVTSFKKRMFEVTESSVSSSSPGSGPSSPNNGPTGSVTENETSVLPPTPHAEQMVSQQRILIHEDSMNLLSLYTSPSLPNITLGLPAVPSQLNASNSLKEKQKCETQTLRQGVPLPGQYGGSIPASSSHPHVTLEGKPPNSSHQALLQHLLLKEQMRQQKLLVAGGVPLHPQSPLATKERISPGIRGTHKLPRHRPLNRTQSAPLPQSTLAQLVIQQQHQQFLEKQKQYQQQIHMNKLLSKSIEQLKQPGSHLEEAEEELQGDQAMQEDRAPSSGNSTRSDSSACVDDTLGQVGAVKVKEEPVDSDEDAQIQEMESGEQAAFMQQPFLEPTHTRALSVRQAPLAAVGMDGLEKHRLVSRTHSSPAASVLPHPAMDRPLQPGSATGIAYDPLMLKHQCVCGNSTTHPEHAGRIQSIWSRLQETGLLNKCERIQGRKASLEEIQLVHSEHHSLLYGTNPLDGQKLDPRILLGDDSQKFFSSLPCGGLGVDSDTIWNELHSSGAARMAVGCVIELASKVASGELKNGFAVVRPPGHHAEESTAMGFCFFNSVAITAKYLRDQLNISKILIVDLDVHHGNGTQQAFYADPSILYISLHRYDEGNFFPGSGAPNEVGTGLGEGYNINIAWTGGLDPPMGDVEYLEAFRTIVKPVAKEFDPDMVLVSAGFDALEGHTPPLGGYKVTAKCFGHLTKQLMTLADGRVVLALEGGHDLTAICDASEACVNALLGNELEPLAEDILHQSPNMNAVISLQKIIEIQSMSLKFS
Polyamine deacetylase HDAC10, sequence (Q969S8 whole entry): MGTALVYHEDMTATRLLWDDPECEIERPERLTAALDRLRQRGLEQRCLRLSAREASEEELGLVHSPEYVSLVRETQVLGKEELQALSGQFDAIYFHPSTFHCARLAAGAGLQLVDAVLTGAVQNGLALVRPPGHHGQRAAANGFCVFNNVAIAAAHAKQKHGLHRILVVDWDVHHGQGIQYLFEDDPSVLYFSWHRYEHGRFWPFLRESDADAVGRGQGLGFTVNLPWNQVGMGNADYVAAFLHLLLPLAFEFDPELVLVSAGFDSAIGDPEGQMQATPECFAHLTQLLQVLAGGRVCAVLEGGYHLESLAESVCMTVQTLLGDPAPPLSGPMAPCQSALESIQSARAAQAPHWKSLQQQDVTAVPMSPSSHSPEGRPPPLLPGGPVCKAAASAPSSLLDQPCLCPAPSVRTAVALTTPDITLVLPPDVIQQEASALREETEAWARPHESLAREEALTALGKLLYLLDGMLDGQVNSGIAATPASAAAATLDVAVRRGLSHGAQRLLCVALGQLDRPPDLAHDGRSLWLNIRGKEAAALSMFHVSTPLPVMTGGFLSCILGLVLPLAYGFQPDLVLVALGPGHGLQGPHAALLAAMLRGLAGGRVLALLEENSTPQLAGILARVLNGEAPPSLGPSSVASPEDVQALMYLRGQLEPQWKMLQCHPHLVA
Histone deacetylase 8, sequence (Q9BY41 whole entry): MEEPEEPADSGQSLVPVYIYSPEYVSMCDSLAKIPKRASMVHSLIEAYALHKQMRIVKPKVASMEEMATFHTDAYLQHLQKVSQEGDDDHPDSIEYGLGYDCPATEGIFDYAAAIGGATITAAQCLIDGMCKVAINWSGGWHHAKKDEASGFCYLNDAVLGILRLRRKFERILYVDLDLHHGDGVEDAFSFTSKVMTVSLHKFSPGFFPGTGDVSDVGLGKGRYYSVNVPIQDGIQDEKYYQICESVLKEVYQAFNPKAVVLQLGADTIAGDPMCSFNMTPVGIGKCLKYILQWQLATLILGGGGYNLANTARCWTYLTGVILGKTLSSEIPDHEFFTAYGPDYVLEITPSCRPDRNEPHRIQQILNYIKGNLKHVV

SMILES: O=C(CCCCCCC(=O)Nc1ccccc1CN1CC[C@H](O)C1)NO
- pIC50 (Caco-2 [1]): 5.22
- pIC50 (Histone deacetylase 8): 6.68
- Activity (MOLT-4 [2]): 0.9%
- inhibition of growth at 10 µM (THP-1 [3]): 94%
- Activity (HL-60 [4]): 0%
- inhibition of growth at 10 µM (PC-3 [5]): 29%
- pIC50 [6]: 6.43
- Activity (THP-1 [7]): Active
- pIC50 (PC-3 [8]): 4.72
- pIC50 [9]: < 5.00
- pIC50 [10]: 4.64
- inhibition of growth at 10 µM (MCF7): 93%
- Activity (THP-1 [11]): Active
- Activity (MOLT-4 [12]): 1.1%
- Activity (HL-60 [13]): 1%
- Activity (HL-60 [14]): Active
- Activity (MOLT-4 [15]): 2.4%
- Activity (MOLT-4 [16]): Active
- T/C (P388): 92.47%
- Activity (MOLT-4 [17]): 57.5%
- inhibition of growth at 10 µM (A549): 84%
- Activity (HL-60 [18]): 7.5%
- inhibition of growth at 10 µM (Caco-2 [19]): 58%
- Activity (Mus musculus): Non-Toxic
- Activity (MOLT-4 [20]): 42.5%
- pIC50 (Histone deacetylase 9): < 5.00
- inhibition of growth at 10 µM (MOLT-4 [21]): 91%
- pIC50 (Histone deacetylase 2): 6.57
- pIC50 (Histone deacetylase 5): 5.27
